Structures are written as SMILES. In brackets after ≈: the same amount, converted by molar mass.

Common to all, as to type: functional
The subject of test [1] is Staphylococcus aureus. Kind of test: Antibacterial activity was determined against gram positive organism, Staphylococcus aureus UC76. An outline of the steps:
(§1)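 MIC (µg/mL) by standard microtitration against a panel of 10 Gram-positive and Gram-negative organisms; values averaged from multiple experiments.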

Test [2] deals with Streptococcus pyogenes. The test is described as follows: The in vivo potency was determined in female charles river CD-1 mice infected with Streptococcus pyogenes after peroral administration. The following applies: for ED50: Streptococcus pyogenes, po, read-out: PD50. An outline of the steps:
(§2)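 Acute lethal systemic infection in female CD-1 mice, 16 mice per route; single dose given orally by gavage at the time of challenge; median protective dose (PD50, mg/kg) determined.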

The test system of test [3] is Bacteria. Kind of test: MIC ratio measured as the mean MICs of gram-positive bacteria. An outline of the steps:
(§3)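 Geometric mean of the microtitration MICs (µg/mL) over the Gram-negative organisms, and separately over the Gram-positive organisms, of the 10-strain panel; individual MICs averaged from multiple experiments.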

The target in test [4] is DNA gyrase (Escherichia coli) (UniProt P0AES6+P0AES4). The test is described as follows: Minimum inhibitory concentration against Escherichia coli DNA-gyrase in supercoiling assay.
The subject of test [5] is Streptococcus pneumoniae. Kind of test: The in vivo potency was determined in female charles river CD-1 mice infected with Streptococcus pneumoniae after peroral administration. The following applies: for ED50: Streptococcus pneumoniae, po, read-out: PD50. The method in brief: as §2
Test [6] concerns Streptococcus pyogenes. Kind of test: The in vivo potency was determined in female charles river CD-1 mice infected with Streptococcus pyogenes after sc administration. The following applies: for ED50: Streptococcus pyogenes, sc, read-out: PD50. The method in brief:
(§4)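 Acute lethal systemic infection in female CD-1 mice, 16 mice per route; single subcutaneous dose given at the time of challenge; median protective dose (PD50, mg/kg) determined.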

The subject of test [7] is Staphylococcus aureus. The test is described as follows: Antibacterial activity was determined against gram positive organism, Staphylococcus aureus H228. The method in brief: as §1
In test [8] the test system is Escherichia coli. The test is described as follows: The in vivo potency was determined in female charles river CD-1 mice infected with Escherichia coli after peroral administration. The following applies: for ED50: Escherichia coli, po, read-out: PD50. An outline of the steps:
as §2

Test [9] has as its system Klebsiella pneumoniae. Kind of test: Antibacterial activity was determined against gram negative organism, Klebsiella pneumoniae MGH-2. An outline of the steps: as §1
For test [10], the system named is Escherichia coli. Kind of test: Antibacterial activity was determined against gram negative organism, Escherichia coli vogel. The method in brief:
as §1

In test [11] the test system is Pseudomonas aeruginosa. Kind of test: Antibacterial activity was determined against gram negative organism, Pseudomonas aeruginosa UI-18. An outline of the steps:
as §1

For test [12], the system named is Escherichia coli. The test is described as follows: The in vivo potency was determined in female charles river CD-1 mice infected with Escherichia coli after sc administration. The following applies: for ED50: Escherichia coli, sc, read-out: PD50. The method in brief:
as §4

For test [13], the system named is Streptococcus pneumoniae. Kind of test: The in vivo potency was determined in female charles river CD-1 mice infected with Streptococcus pneumoniae after sc administration. The following applies: for ED50: Streptococcus pneumoniae, sc, read-out: PD50. An outline of the steps: as §4
The subject of test [14] is Streptococcus pyogenes. The test is described as follows: Antibacterial activity was determined against gram positive organism, Streptococcus pyogenes C203. The method in brief:
as §1

The subject of test [15] is Bacteria. The test is described as follows: MIC ratio measured as the mean MICs of gram-negative bacteria. The method in brief: as §3
Test [16] relates to Streptococcus pneumoniae. Kind of test: Antibacterial activity was determined against gram positive organism, Streptococcus pneumoniae SV-1. The method in brief:
as §1

For test [17], the system named is Enterobacter cloacae. Kind of test: Antibacterial activity was determined against gram negative organism, Enterobacter cloacae MA2646.
In test [18] the test system is Bacteria. The test is described as follows: Antibacterial activity was determined against gram negative organism, Providencia rettgeri. M1771. The method in brief:
as §1

Test [19] concerns Enterococcus faecalis. Kind of test: Antibacterial activity was determined against gram positive organism, Streptococcus faecalis MGH-2. An outline of the steps:
as §1

[20] abbreviates: Staphylococcus aureus, read-out: MIC.
[21] abbreviates: Klebsiella pneumoniae, read-out: MIC.
Where [22] appears, read: Escherichia coli, read-out: MIC.
Where [23] appears, read: Pseudomonas aeruginosa, read-out: MIC.
[24] abbreviates: Streptococcus pyogenes, read-out: MIC.
Setting [25] is: Streptococcus pneumoniae, read-out: MIC.
The mark [26] stands for this setting: Enterobacter cloacae, read-out: MIC.
The mark [27] stands for this setting: Enterococcus faecalis, read-out: MIC.

On to `Nc1c(F)c(N2CCC(N)C2)c(F)c2c1c(=O)c(C(=O)O)cn2C1CC1` (stereo not drawn), for which the MIC is 0.013 µg/mL (≈ 0.0357 µM) in test [1] (setting [20]); 0.5 µg/mL (≈ 1.37 µM) in [4]; 0.05 µg/mL (≈ 0.137 µM) in test [7] (setting [20]); 0.013 µg/mL (≈ 0.0357 µM) in test [9] (setting [21]); 0.006 µg/mL (≈ 0.0165 µM) in test [10] (setting [22]); 0.1 µg/mL (≈ 0.274 µM) in [11] (setting [23]). The MIC in [14] (setting [24]) came to 0.025 µg/mL (≈ 0.0686 µM); in test [16] (setting [25]) it was 0.025 µg/mL (≈ 0.0686 µM); in [17] (setting [26]) it was 0.006 µg/mL (≈ 0.0165 µM); in test [18] (Bacteria, read-out: MIC), 0.025 µg/mL (≈ 0.0686 µM); in test [19] (setting [27]), 0.05 µg/mL (≈ 0.137 µM). In addition, the ED50 in [2] was 20 mg/kg; in test [5], 28 mg/kg; in [6], 9 mg/kg; in test [8] it was 2 mg/kg; in test [12] it was 1 mg/kg; in test [13] it was 8 mg/kg. Moreover, the “Geometric mean MIC over Gram-positive bacteria (µg/mL)” value in test [3] is given as 0.029. Further, the Geometric mean MIC over Gram-negative bacteria (µg/mL) in test [15] worked out at 0.016.

On to `CC1CN(c2c(F)c(N)c3c(=O)c(C(=O)O)cn(C4CC4)c3c2Cl)CCN1` (stereo not drawn), for which the MIC in [1] (setting [20]) was 0.025 µg/mL (≈ 0.0633 µM); in test [4], 3.8 µg/mL (≈ 9.62 µM); in test [7] (setting [20]), 0.05 µg/mL (≈ 0.127 µM); in test [9] (setting [21]), 0.1 µg/mL (≈ 0.253 µM); in test [10] (setting [22]), 0.025 µg/mL (≈ 0.0633 µM); in test [11] (setting [23]) it was 0.8 µg/mL (≈ 2.03 µM). Further, the MIC in test [14] (setting [24]) is 0.1 µg/mL (≈ 0.253 µM); in test [16] (setting [25]), 0.05 µg/mL (≈ 0.127 µM); in test [17] (setting [26]), 0.05 µg/mL (≈ 0.127 µM); in test [18] (Bacteria, read-out: MIC) it was 0.2 µg/mL (≈ 0.507 µM); in [19] (setting [27]), 0.1 µg/mL (≈ 0.253 µM). The ED50 in test [2] stood at 6 mg/kg; in test [5], 12 mg/kg; in test [6], 4 mg/kg; in test [8] it was 0.7 mg/kg; in test [12], 0.3 mg/kg; in [13] it was 9 mg/kg. Besides, the “Geometric mean MIC over Gram-positive bacteria (µg/mL)” value in test [3] is 0.057. Also, the Geometric mean MIC over Gram-negative bacteria (µg/mL) in [15] amounted to 0.11.

As for `C[C@@H]1CN(c2c(F)c(N)c3c(=O)c(C(=O)O)cn(C4CC4)c3c2F)C[C@H](C)N1` [SPARFLOXACIN], the MIC in test [1] (setting [20]) is 0.013 µg/mL (≈ 0.0331 µM); in [4], 2.5 µg/mL (≈ 6.37 µM); in test [7] (setting [20]), 0.05 µg/mL (≈ 0.127 µM); in [9] (setting [21]), 0.05 µg/mL (≈ 0.127 µM); in [10] (setting [22]) it was 0.025 µg/mL (≈ 0.0637 µM); in [11] (setting [23]) it was 0.8 µg/mL (≈ 2.04 µM). Besides, the MIC in [14] (setting [24]) came to 0.1 µg/mL (≈ 0.255 µM); in test [16] (setting [25]), 0.05 µg/mL (≈ 0.127 µM); in test [17] (setting [26]), 0.025 µg/mL (≈ 0.0637 µM); in test [18] (Bacteria, read-out: MIC), 0.2 µg/mL (≈ 0.51 µM); in test [19] (setting [27]), 0.1 µg/mL (≈ 0.255 µM). For the same molecule, the ED50 in [2] worked out at 14 mg/kg; in test [5] it was 17 mg/kg; in test [6], 13 mg/kg; in test [8], 1 mg/kg; in [12], 0.4 mg/kg; in [13], 17 mg/kg. In test [3], the “Geometric mean MIC over Gram-positive bacteria (µg/mL)” value came to 0.05. Besides, in test [15], the Geometric mean MIC over Gram-negative bacteria (µg/mL) was 0.087.

As to `O=C(O)c1cn(C2CC2)c2cc(N3CCNCC3)c(F)cc2c1=O` [CIPROFLOXACIN], the MIC in test [1] (setting [20]) was 0.2 µg/mL (≈ 0.604 µM); in test [7] (setting [20]) it was 1.6 µg/mL (≈ 4.83 µM); in test [9] (setting [21]) it was 0.05 µg/mL (≈ 0.151 µM); in [11] (setting [23]), 0.4 µg/mL (≈ 1.21 µM); in [14] (setting [24]), 0.8 µg/mL (≈ 2.41 µM); in test [16] (setting [25]), 0.8 µg/mL (≈ 2.41 µM). Further, the MIC in test [18] (Bacteria, read-out: MIC) amounted to 0.05 µg/mL (≈ 0.151 µM); in test [19] (setting [27]), 0.8 µg/mL (≈ 2.41 µM). The ED50 was over 100 mg/kg in test [2]; over 100 mg/kg in [5]; 19 mg/kg in [6]; 1 mg/kg in test [8]; 0.3 mg/kg in test [12]; 228 mg/kg in [13].

For the molecule `NC1CCN(c2c(F)cc3c(=O)c(C(=O)O)cn(C4CC4)c3c2Cl)C1` (stereo in doubt; 1h-4) [CLINAFLOXACIN], the MIC turned out to be 0.013 µg/mL (≈ 0.0355 µM) in [1]; 0.025 µg/mL (≈ 0.0683 µM) in test [7]; 0.025 µg/mL (≈ 0.0683 µM) in test [9]; 0.025 µg/mL (≈ 0.0683 µM) in test [10]; 0.05 µg/mL (≈ 0.137 µM) in [11]; 0.05 µg/mL (≈ 0.137 µM) in test [14]. Also, the MIC was 0.025 µg/mL (≈ 0.0683 µM) in [16], 0.025 µg/mL (≈ 0.0683 µM) in test [17], 0.025 µg/mL (≈ 0.0683 µM) in [18] and 0.05 µg/mL (≈ 0.137 µM) in test [19]. The PD50 in [2] amounted to 10 mg/kg; in test [5] it was 14 mg/kg; in [6] it was 4 mg/kg; in test [8], 3 mg/kg; in test [12], 0.6 mg/kg; in test [13] it was 5 mg/kg. For the same molecule, the “Geometric mean MIC over Gram-positive bacteria (µg/mL)” value in [3] is recorded as 0.029.

Source of the values: ChEMBL document CHEMBL1125826, “Synthesis and biological activity of 5-amino- and 5-hydroxyquinolones, and the overwhelming influence of the remote N1-substituent in determining the structure-activity relationship” (1991).
